# Assay outcomes as filed in PubChem BioAssay.
# SKN-1 block: blocks SKN-1 activity in C. elegans. C. elegans VP596 Pgst-4::GFP/RFP ratio, acrylamide-induced, 24 h. inhibition, % at 21.8 µM. 360,000 compounds, 0.49% hits;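 active = interference check ratio from 0.5 to 1.5 plus GFP to RFP signal ratio inhibition reaching or exceeding a fixed threshold, cut at about 30% in these data, passing the limit was not always enough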
# Rpn11 inh: inhibitors of human proteasome Rpn11. O00487. human 26S proteasome, Ub4-pepOG fluorescence polarization; 20S core pre-blocked with epoxomicin. inhibition, % at 20 µM. 360,000 compounds, 0.59% hits. AID 588493;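 active = inhibition at 20 µM, scaled to each plate's controls, above about 33%, limit read from the data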
# Target sequence (O00487 whole entry, looked up): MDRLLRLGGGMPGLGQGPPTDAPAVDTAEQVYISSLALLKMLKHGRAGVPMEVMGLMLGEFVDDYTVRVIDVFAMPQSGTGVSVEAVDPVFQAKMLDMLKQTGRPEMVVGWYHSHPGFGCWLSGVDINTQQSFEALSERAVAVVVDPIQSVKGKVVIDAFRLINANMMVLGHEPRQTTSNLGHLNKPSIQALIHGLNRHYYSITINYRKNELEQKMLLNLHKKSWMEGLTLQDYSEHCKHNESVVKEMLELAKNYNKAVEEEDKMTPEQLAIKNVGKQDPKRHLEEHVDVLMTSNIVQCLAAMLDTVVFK
# MT1-MMP act inh: blocks activation of human MT1-MMP; AID 651647; P50281; 360,000 compounds, 0.061% hits; HT1080 RFP-PRO-GFP cells, GFP/RFP ratio fluorescence, overnight; percent of plate control window, DMSO zero; GFP/RFP ratio change, % at 20 µM;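 active = GFP/RFP ratio change of at least 30% with cell ATP level not reduced by more than half and red fluorescence within 50% of control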
#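 Test system: HT1080 RFP-PRO-GFP cells; Benchmarks: DMSO and RFP-L50D-GFP cell wells; Timing: cells overnight before dosing, compound overnight, 37 °C, 5% CO2; Compound: one 20 µM compound dose with 1% DMSO; Read-out: GFP/RFP fluorescence ratio.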
# DNMT1 inh: blocks human DNA methyltransferase DNMT1; P26358; DNMT1 molecular beacon, Hinp1I cleavage, fluorescence; inhibition (reported as % activation of signal), % at 10 µM; 360,000 compounds, 0.83% hits; in the data active = inhibition above about 50%
# SUMO1-SIM PPI: alters human SUMO1 binding to SIM partners. P63165. SUMO1 binding to a labelled peptide, TR-FRET, 1 h. inhibition, % at 20 µM. 360,000 compounds, 0.33% hits; in the data active = inhibition above about 37%
# Target sequence (P63165 whole entry, looked up): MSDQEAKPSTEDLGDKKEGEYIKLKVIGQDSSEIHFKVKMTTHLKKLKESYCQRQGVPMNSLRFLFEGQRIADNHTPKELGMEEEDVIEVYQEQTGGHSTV
# CSN deneddyl inh: inhibitors of human CSN-mediated cullin deneddylation | Q92905 | Purified CSN, SCF-Nedd8-OG deneddylation, fluorescence polarization | inhibition, % at 12.5 µM | 360,000 compounds, 0.38% hits;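 active = pattern-corrected inhibition above about 35%, with an unprinted fluorescence ratio check between 0.5 and 1.5, limit read from the data, passing the limit was not always enough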
#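 Detection – fluorescence polarization · System – HEK293T-derived human Csn5 enzyme · Controls – substrate-only high control, full reaction low control · Timing – 90 min, room temperature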
# A number is an active result; . = inactive; / = no result given. In the library only some 2.3% were active in any assay of this set; here they are far more common.
SMILES,SKN-1 block,Rpn11 inh,MT1-MMP act inh,DNMT1 inh,SUMO1-SIM PPI,CSN deneddyl inh
O=C(N[C@H](CO)c1ccccc1)[C@H]1O[C@@H](n2ccc(=O)[nH]c2=O)[C@H](O)[C@@H]1O,.,.,.,.,.,.
COc1ccc(C(=O)NN/C(=N/S(=O)(=O)c2ccc(C)cc2)c2ccccc2)cc1,37.5,.,.,.,.,.
CCCCNc1c2c3c(cccc3n(C)c1=O)C(=O)c1ccccc1-2,.,.,.,192,.,.
CSc1cccc(NC(=S)NC(=O)CCc2ccccc2)c1,.,.,.,.,38,.
Cc1cccc(NC(=O)c2sc3nc(-c4ccc(F)cc4)cn3c2C)n1,.,/,.,.,.,36
COC(=O)[C@]1(Sc2ccc(OC)cc2)CC(=O)N[C@@H]1c1ccccc1,.,/,.,/,.,.
COc1ccccc1Nc1ccc2c(O)cc(S(=O)(=O)O)cc2c1,.,.,.,95,92,.
CCN(CC)S(=O)(=O)c1cccc(-c2nnc(SCC(=O)c3cc(C)n(C4CC4)c3C)o2)c1,42.2,.,.,.,.,.
CCOC(=O)c1c(C)oc2c1c(C=NCCC(=O)O)c(O)c1ccccc12,37,.,.,.,.,.
CCOC(=O)N1CCN(c2cc(NCCC(=O)O)c3c4c(onc24)-c2ccccc2C3=O)CC1,.,/,.,67,44,.
Cc1c(N2C(=O)/C(=C/c3ccccc3)SC2=S)c(=O)n(-c2ccccc2)n1C,.,.,.,.,.,.
COc1ccccc1-c1c(C#N)c(N)nc2c1CCc1ccccc1-2,.,.,.,.,36,.
CN(C)c1ccc(/C=C(/NC(=O)c2ccccc2)C(=O)NCCCn2ccnc2)cc1,.,/,.,.,.,72
CC1(C(=O)Nc2ccccc2)CCN1C(=O)CCc1ccc(Cl)cc1Cl (stereo unspecified),.,.,.,.,.,.
O=C(Cc1ccccc1)N/N=C/c1ccc(-c2ccc([N+](=O)[O-])cc2)o1,.,.,.,.,.,.
COC(=O)C[C@H]1C=C[C@H](NC(=O)C2CCOCC2)[C@@H](CO)O1,.,/,.,/,.,.
CN1CCOc2c1cnn(CCO)c2=O,.,.,.,.,.,.
OC[C@@H]1CN(Cc2ccc(F)cc2)C[C@H](n2cnc3c(N4CCN(c5ccccc5)CC4)ncnc32)O1,.,.,.,.,.,.
Fc1ccc(-c2cnc(-c3cccs3)o2)cc1,92,.,.,.,.,.
Cc1cc2cc(CNC(=O)c3ccc(S(=O)(=O)N4CCCC4)cc3)ccc2n1C,46,.,.,.,.,.
O=C(O)C1Nc2ccc(Br)cc2C2C=CCC12 (stereo unspecified),.,.,.,93,94,.
Cc1ccccc1NC(=S)NCc1ccc2c(c1)cc(C)n2C,.,.,.,.,.,.
COc1ccc(CN2CCC2(C)C(=O)NCc2ccc3c(c2)OCO3)c2ccccc12 (stereo unspecified),.,.,.,.,.,.
O=c1oc(-c2ccc(O)c(O)c2)cc2cccc(O)c12,.,.,.,.,.,.
COc1cccc(C(=O)NCc2ccc3c(c2)cc(C)n3C)c1,.,.,.,.,.,.
SMILES,SKN-1 block,Rpn11 inh,MT1-MMP act inh,DNMT1 inh,SUMO1-SIM PPI,CSN deneddyl inh
O=C(N1CCCCC1)C1(c2ccccc2)CCOCC1,.,.,.,.,.,.
O=C(/C=C/Nc1ccc(F)cc1F)c1ccc(Br)cc1,.,.,.,.,.,.
Cc1ccccc1-c1noc(-c2cccs2)n1,87.7,.,.,.,.,.
Cc1cc(C)c(C#N)c(SCC(=O)Nc2nonc2N)n1,.,.,.,.,46,.
NC(c1csc(NC(=O)Nc2ccc(OC(F)(F)F)cc2)n1)C1CCCCC1 (stereo unspecified),.,.,.,.,.,.
CCCCS/C(=C(/C#N)C(N)=O)c1cc2c([nH]1)CCCC2,36.6,.,.,.,.,.
CCOc1nc(-c2ccncc2)nc2ccccc12,38.6,.,.,.,.,.
Cc1ccc2nc(CSc3nnc(Cc4cccs4)n3C3CCCCC3)cc(=O)n2c1,.,.,.,.,.,.
O=C(Nc1ccccc1)Nc1nnc(SCc2ccc(Cl)cc2)s1,.,.,.,.,.,.
COc1ccc(-c2nc(SCC(=O)Nc3nccs3)c(-c3ccc(Cl)cc3)[nH]2)cc1,.,.,.,.,.,.
Cn1c(SCC(=O)c2ccc3c(c2)Cc2ccccc2-3)nnc1-c1ccccc1,.,.,.,.,.,74
COC(=O)c1ccccc1NC(=O)CSc1nc(NC(=O)c2ccccc2)c2c(C)c(C)oc2n1,.,.,.,.,67,.
Clc1ccc(N2O[C@H]3C=C[C@@H]2C3)nc1,.,.,.,.,.,.
O=C(CSc1c2c(nc3ccccc13)CCCC2)NCc1ccco1,.,.,.,.,.,.
CCCc1c(-c2ccc(F)cc2F)ncn1Cc1cccc(-c2ccccc2)c1,.,/,.,/,.,.
O=C(O)C1Nc2c(Cl)cc(Cl)cc2C2C=CCC12 (stereo unspecified),.,/,.,88,103,.
CC(C)n1cnc2c(Nc3ccc(F)c(Cl)c3)nc(NCCO)nc21,.,.,.,.,.,.
O=C(O)C1Nc2c(O)cccc2C2C=CCC12 (stereo unspecified),.,/,.,103,.,.
CCCOc1ccc(F)cc1-c1cc(C(=O)NCc2cccs2)[nH]n1,.,.,.,.,.,.
O=C(NCC1CCCCC1)c1cc(-c2cc(F)ccc2OCC2CCCO2)n[nH]1 (stereo unspecified),.,.,.,.,.,.
c1csc(-c2noc(COc3ccc4c(c3)CCCC4)n2)c1,38,.,.,.,.,.
O=C(COC(=O)c1ccc([N+](=O)[O-])s1)c1ccc[nH]1,.,.,.,50.2,.,.
C=CCSc1nnc2nc3c(nn12)c1cc(C)ccc1n3CC=C,38,.,.,.,.,.
CCc1nc2ccc(C(=O)NCCc3ccc(OC)c(OC)c3)cc2nc1CC,.,.,.,.,.,.
Cc1ccc(S(=O)(=O)N2[C@@H](CO)CO[C@H]2CC(=O)c2cccc3ccccc23)cc1,.,/,.,/,.,.
CCc1c(C)[nH]n(-c2ccc(Oc3ccccc3)c(S(=O)(=O)O)c2)c1=O,.,.,.,66,.,.
Cc1ccc(Cc2c(-c3ccco3)nc3c(C)cc(Br)cn23)cc1,.,.,.,.,.,.
COc1cc(C2SCC(=O)N2c2c(C)n(C)n(-c3ccccc3)c2=O)ccc1O (stereo unspecified),.,.,.,.,.,.
